Source: ChEMBL document CHEMBL3627671, “Novel derivatives of nitro-substituted salicylic acids: Synthesis, antimicrobial activity and cytotoxicity” (Bioorg Med Chem, 2015)
pIC50: −log10 of the molar value. Values after ≈ are worked out from the molar mass of the structure shown.

How the values were obtained:
[1] = system: Candida albicans; experiment: Antifungal activity against Candida albicans ATCC 44859 after 24 hrs by microdilution broth method; assay type: functional; conditions: ATCC 44859, 24 h
In short: (§1)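 CLSI M27-A3 broth microdilution in RPMI 1640 with glutamine, buffered to pH 7.0 with MOPS; DMSO diluent. Yeast inoculum 5 × 10^3 ± 0.2 CFU/mL. Moulds grown on Sabouraud agar 3–10 days before spore harvest, final inoculum 0.5-5 × 10^4 CFU/mL, checked in a Bürker chamber. Incubated dark, humid, 35 °C, read at 24 and 48 h visually and at 540 nm. MIC taken as ≥80% (yeasts) or ≥50% (filamentous) growth reduction versus control.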

[2] = system: Lichtheimia corymbifera; experiment: Antifungal activity against Absidia corymbifera 272 after 48 hrs by microdilution broth method; assay type: functional; conditions: Lichtheimia corymbifera, 272, 48 h; in short: as §1
[3] = system: Enterococcus sp.; experiment: Antibacterial activity against Enterococcus sp. J 14365/08 after 24 hrs by microdilution broth method; assay type: functional; conditions: J 14365/08, 24 h
In short: (§2)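 Mueller-Hinton broth microdilution (modified M07-A07), pH 7.4 (±0.2). Compounds dissolved in DMSO, tested at final 500 to 0.49 µmol/L. Inoculum in sterile water matched to 0.5 McFarland. Incubated in the dark, humid atmosphere, 35 °C, read at 24 and 48 h visually and at 540 nm. MIC taken as ≥95% growth reduction (IC95) versus control.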

[4] = system: Trichophyton mentagrophytes; experiment: Antifungal activity against Trichophyton mentagrophytes 445 after 48 hrs by microdilution broth method; assay type: functional; conditions: Trichophyton mentagrophytes, 445, 48 h
[5] = system: Candida tropicalis; experiment: Antifungal activity against Candida tropicalis 156 after 48 hrs by microdilution broth method; assay type: functional; conditions: Candida tropicalis, 156, 48 h; in short: as §1
[6] = system: Mycobacterium kansasii; experiment: Antimycobacterial activity against Mycobacterium kansasii 235/80 after 21 days; assay type: functional; conditions: 235/80, 504 h
In short: (§3)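 Šula's semisynthetic medium micromethod at 37 °C, read after 7, 14 and 21 days. The 1.0 McFarland suspension was diluted 10^-4. MIC determined. 6509/96 is a clinical isolate.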

[7] = system: Trichosporon asahii; experiment: Antifungal activity against Trichosporon asahii 1188 after 48 hrs by microdilution broth method; assay type: functional; conditions: Trichosporon asahii, 1188, 48 h; in short: as §1
[8] = system: Mycobacterium kansasii; experiment: Antimycobacterial activity against Mycobacterium kansasii 235/80 after 7 days; assay type: functional; conditions: 235/80, 168 h; in short: as §3
[9] = system: Escherichia coli; experiment: Antibacterial activity against Escherichia coli CCM4517 after 48 hrs by microdilution broth method; assay type: functional; conditions: CCM4517, 48 h; in short: as §2
[10] = system: Staphylococcus aureus; experiment: Antibacterial activity against methicillin-resistant Staphylococcus aureus H 5996/08 after 48 hrs by microdilution broth method; assay type: functional; conditions: H 5996/08, 48 h
[11] = system: Enterococcus sp.; experiment: Antibacterial activity against Enterococcus sp. J 14365/08 after 48 hrs by microdilution broth method; assay type: functional; conditions: J 14365/08, 48 h; in short: as §2
[12] = system: Mycobacterium kansasii; experiment: Antimycobacterial activity against Mycobacterium kansasii 6509/96 after 7 days; assay type: functional; conditions: 6509/96, 168 h; in short: as §3
[13] = system: Pichia kudriavzevii; experiment: Antifungal activity against Candida krusei E28 after 48 hrs by microdilution broth method; assay type: functional; conditions: E28, 48 h; in short: as §1
[14] = system: Pseudomonas aeruginosa; experiment: Antibacterial activity against Pseudomonas aeruginosa CCM 1961 after 48 hrs by microdilution broth method; assay type: functional; conditions: CCM 1961, 48 h; in short: as §2
[15] = system: Mycobacterium avium; experiment: Antimycobacterial activity against Mycobacterium avium 330/80 after 14 days; assay type: functional; conditions: 330/80, 336 h
[16] = system: Escherichia coli; experiment: Antibacterial activity against Escherichia coli CCM4517 after 24 hrs by microdilution broth method; assay type: functional; conditions: CCM4517, 24 h; in short: as §2
[17] = system: Staphylococcus aureus; experiment: Antibacterial activity against Staphylococcus aureus CCM 4516/08 after 24 hrs by microdilution broth method; assay type: functional; conditions: CCM 4516/08, 24 h
[18] = Selectivity index, ratio of CI50 for human HepG2 cells to MIC100 for Mycobacterium tuberculosis H37Rv 331/88
[19] = system: Pichia kudriavzevii; experiment: Antifungal activity against Candida krusei E28 after 24 hrs by microdilution broth method; assay type: functional; conditions: E28, 24 h; in short: as §1
[20] = system: Klebsiella pneumoniae; experiment: Antibacterial activity against Klebsiella pneumoniae D 11750/08 after 48 hrs by microdilution broth method; assay type: functional; conditions: D 11750/08, 48 h; in short: as §2
[21] = system: Mycobacterium kansasii; experiment: Antimycobacterial activity against Mycobacterium kansasii 235/80 after 14 days; assay type: functional; conditions: 235/80, 336 h; in short: as §3
[22] = system: Mycobacterium kansasii; experiment: Antimycobacterial activity against Mycobacterium kansasii 6509/96 after 14 days; assay type: functional; conditions: 6509/96, 336 h; in short: as §3
[23] = system: Nakaseomyces glabratus; experiment: Antifungal activity against Candida glabrata 20/I after 24 hrs by microdilution broth method; assay type: functional; in short: as §1
[24] = system: Aspergillus fumigatus; experiment: Antifungal activity against Aspergillus fumigatus 231 after 24 hrs by microdilution broth method; assay type: functional; conditions: Aspergillus fumigatus, 231, 24 h; in short: as §1
[25] = system: Mycobacterium avium; experiment: Antimycobacterial activity against Mycobacterium avium 330/80 after 21 days; assay type: functional; conditions: 330/80, 504 h
[26] = system: HepG2; experiment: Cytotoxicity against human HepG2 cells after 24 hrs […]; assay type: cell-based; conditions: HepG2, 24 h
[27] = system: Aspergillus fumigatus; experiment: Antifungal activity against Aspergillus fumigatus 231 after 48 hrs by microdilution broth method; assay type: functional; conditions: Aspergillus fumigatus, 231, 48 h; in short: as §1
[28] = system: Staphylococcus aureus; experiment: Antibacterial activity against Staphylococcus aureus CCM 4516/08 after 48 hrs by microdilution broth method; assay type: functional; conditions: CCM 4516/08, 48 h
[29] = system: Lichtheimia corymbifera; experiment: Antifungal activity against Absidia corymbifera 272 after 24 hrs by microdilution broth method; assay type: functional; conditions: Lichtheimia corymbifera, 272, 24 h; in short: as §1
[30] = system: Mycobacterium tuberculosis; experiment: Antimycobacterial activity against Mycobacterium tuberculosis H37Rv 331/88 after 14 days; assay type: functional; conditions: H37Rv 331/88, 336 h
[31] = system: Pseudomonas aeruginosa; experiment: Antibacterial activity against Pseudomonas aeruginosa CCM 1961 after 24 hrs by microdilution broth method; assay type: functional; conditions: CCM 1961, 24 h; in short: as §2
[32] = system: Candida albicans; experiment: Antifungal activity against Candida albicans ATCC 44859 after 48 hrs by microdilution broth method; assay type: functional; conditions: ATCC 44859, 48 h; in short: as §1
[33] = system: Staphylococcus epidermidis; experiment: Antibacterial activity against Staphylococcus epidermidis H 6966/08 after 48 hrs by microdilution broth method; assay type: functional; conditions: H 6966/08, 48 h; in short: as §2
[34] = system: Trichosporon asahii; experiment: Antifungal activity against Trichosporon asahii 1188 after 24 hrs by microdilution broth method; assay type: functional; conditions: Trichosporon asahii, 1188, 24 h; in short: as §1
[35] = system: Staphylococcus epidermidis; experiment: Antibacterial activity against Staphylococcus epidermidis H 6966/08 after 24 hrs by microdilution broth method; assay type: functional; conditions: H 6966/08, 24 h; in short: as §2
[36] = system: Candida tropicalis; experiment: Antifungal activity against Candida tropicalis 156 after 24 hrs by microdilution broth method; assay type: functional; conditions: Candida tropicalis, 156, 24 h; in short: as §1
[37] = system: Trichophyton mentagrophytes; experiment: Antifungal activity against Trichophyton mentagrophytes 445 after 24 hrs by microdilution broth method; assay type: functional; conditions: Trichophyton mentagrophytes, 445, 24 h
[38] = system: Klebsiella pneumoniae; experiment: Antibacterial activity against ESBL-positive Klebsiella pneumoniae J 14368/08 after 24 hrs by microdilution broth method; assay type: functional; conditions: J 14368/08, 24 h; in short: as §2
[39] = system: Klebsiella pneumoniae; experiment: Antibacterial activity against Klebsiella pneumoniae D 11750/08 after 24 hrs by microdilution broth method; assay type: functional; conditions: D 11750/08, 24 h; in short: as §2
[40] = system: Mycobacterium kansasii; experiment: Antimycobacterial activity against Mycobacterium kansasii 6509/96 after 21 days; assay type: functional; conditions: 6509/96, 504 h; in short: as §3
[41] = system: Klebsiella pneumoniae; experiment: Antibacterial activity against ESBL-positive Klebsiella pneumoniae J 14368/08 after 48 hrs by microdilution broth method; assay type: functional; conditions: J 14368/08, 48 h; in short: as §2
[42] = system: Nakaseomyces glabratus; experiment: Antifungal activity against Candida glabrata 20/I after 48 hrs by microdilution broth method; assay type: functional; in short: as §1
[43] = system: Mycobacterium tuberculosis; experiment: Antimycobacterial activity against Mycobacterium tuberculosis H37Rv 331/88 after 21 days; assay type: functional; conditions: H37Rv 331/88, 504 h
[44] = system: Staphylococcus aureus; experiment: Antibacterial activity against methicillin-resistant Staphylococcus aureus H 5996/08 after 24 hrs by microdilution broth method; assay type: functional; conditions: H 5996/08, 24 h

In the case of `O=C(Nc1cc(C(F)(F)F)cc(C(F)(F)F)c1)c1ccc([N+](=O)[O-])cc1O`, the MIC [1] was greater than 500 µM, the MIC [2] was greater than 500 µM and the MIC [3] was 62.5 µM (≈ 24.6 µg/mL). For the same compound, the MIC [4] was greater than 500 µM, the MIC [5] was greater than 500 µM and the MIC [6] was 16 µM (≈ 6.31 µg/mL). For the same compound, the MIC [7] was greater than 500 µM, the MIC [8] was 8 µM (≈ 3.15 µg/mL) and the MIC [9] was greater than 500 µM. It also gave an MIC [10] of 0.98 µM (≈ 0.386 µg/mL), an MIC [11] of 125 µM (≈ 49.3 µg/mL) and an MIC [12] of 16 µM (≈ 6.31 µg/mL). It also gave an MIC [13] greater than 500 µM, an MIC [14] greater than 500 µM and an MIC [15] of 32 µM (≈ 12.6 µg/mL). The MIC [16] was greater than 500 µM, the MIC [17] was 1.95 µM (≈ 0.769 µg/mL) and the “Selectivity Index” value [18] was 0.55. It also gave an MIC [19] greater than 500 µM, an MIC [20] greater than 500 µM and an MIC [21] of 16 µM (≈ 6.31 µg/mL). It also gave an MIC [22] of 16 µM (≈ 6.31 µg/mL), an MIC [23] greater than 500 µM and an MIC [24] greater than 500 µM. It also gave an MIC [25] of 32 µM (≈ 12.6 µg/mL), a pIC50 [26] of 5.36 and an MIC [27] greater than 500 µM. It also gave an MIC [28] of 1.95 µM (≈ 0.769 µg/mL), an MIC [29] greater than 500 µM and an MIC [30] of 4 µM (≈ 1.58 µg/mL). The MIC [31] was greater than 500 µM, the MIC [32] was greater than 500 µM and the MIC [33] was 1.95 µM (≈ 0.769 µg/mL). The MIC [34] was greater than 500 µM, the MIC [35] was 1.95 µM (≈ 0.769 µg/mL) and the MIC [36] was greater than 500 µM. For the same compound, the MIC [37] was greater than 500 µM, the MIC [38] was greater than 500 µM and the MIC [39] was greater than 500 µM. For the same compound, the MIC [40] was 16 µM (≈ 6.31 µg/mL), the MIC [41] was greater than 500 µM and the MIC [42] was greater than 500 µM. The MIC [43] was 8 µM (≈ 3.15 µg/mL) and the MIC [44] was 0.98 µM (≈ 0.386 µg/mL).
